Laboratory results reported in ChEMBL document CHEMBL1154186, “Synthesis, kinase inhibitory potencies, and in vitro antiproliferative evaluation of new Pim kinase inhibitors” (J Med Chem, 2009).

Tests used:
[1] = biological target: T1, Mitogen-activated protein kinase 12 (Homo sapiens) (UniProt P53778); assay: Inhibition of p38-gamma assessed as residual enzyme activity at 10 uM relative to untreated control
T1 sequence (whole entry): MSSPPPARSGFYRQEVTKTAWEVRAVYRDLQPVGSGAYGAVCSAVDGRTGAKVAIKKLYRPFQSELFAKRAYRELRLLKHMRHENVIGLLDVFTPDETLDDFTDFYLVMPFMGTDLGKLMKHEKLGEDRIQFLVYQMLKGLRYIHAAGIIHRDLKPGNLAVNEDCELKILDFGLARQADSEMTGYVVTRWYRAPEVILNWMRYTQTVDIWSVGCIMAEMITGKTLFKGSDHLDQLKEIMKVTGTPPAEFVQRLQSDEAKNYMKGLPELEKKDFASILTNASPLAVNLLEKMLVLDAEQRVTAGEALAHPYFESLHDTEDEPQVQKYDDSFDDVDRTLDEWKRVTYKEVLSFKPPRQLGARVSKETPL
Method in brief: (§1)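 p38γ and p38δ MAPK run at 5 µM [γ-33P]ATP, and p38α at 50 µM, each with 10 mM Mg acetate. Buffer 50 mM Tris/HCl pH 7.5, 0.1 mM EGTA, 0.1% 2-mercaptoethanol. 10 µM compound, 30 min at 21 °C. P81 filter capture. Residual activity relative to control, duplicates.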

[2] = biological target: T2, Serine/threonine-protein kinase D1 (Homo sapiens) (UniProt Q15139); assay: Inhibition of PKD1 assessed as residual enzyme activity at 10 uM relative to untreated control
T2 sequence (whole entry): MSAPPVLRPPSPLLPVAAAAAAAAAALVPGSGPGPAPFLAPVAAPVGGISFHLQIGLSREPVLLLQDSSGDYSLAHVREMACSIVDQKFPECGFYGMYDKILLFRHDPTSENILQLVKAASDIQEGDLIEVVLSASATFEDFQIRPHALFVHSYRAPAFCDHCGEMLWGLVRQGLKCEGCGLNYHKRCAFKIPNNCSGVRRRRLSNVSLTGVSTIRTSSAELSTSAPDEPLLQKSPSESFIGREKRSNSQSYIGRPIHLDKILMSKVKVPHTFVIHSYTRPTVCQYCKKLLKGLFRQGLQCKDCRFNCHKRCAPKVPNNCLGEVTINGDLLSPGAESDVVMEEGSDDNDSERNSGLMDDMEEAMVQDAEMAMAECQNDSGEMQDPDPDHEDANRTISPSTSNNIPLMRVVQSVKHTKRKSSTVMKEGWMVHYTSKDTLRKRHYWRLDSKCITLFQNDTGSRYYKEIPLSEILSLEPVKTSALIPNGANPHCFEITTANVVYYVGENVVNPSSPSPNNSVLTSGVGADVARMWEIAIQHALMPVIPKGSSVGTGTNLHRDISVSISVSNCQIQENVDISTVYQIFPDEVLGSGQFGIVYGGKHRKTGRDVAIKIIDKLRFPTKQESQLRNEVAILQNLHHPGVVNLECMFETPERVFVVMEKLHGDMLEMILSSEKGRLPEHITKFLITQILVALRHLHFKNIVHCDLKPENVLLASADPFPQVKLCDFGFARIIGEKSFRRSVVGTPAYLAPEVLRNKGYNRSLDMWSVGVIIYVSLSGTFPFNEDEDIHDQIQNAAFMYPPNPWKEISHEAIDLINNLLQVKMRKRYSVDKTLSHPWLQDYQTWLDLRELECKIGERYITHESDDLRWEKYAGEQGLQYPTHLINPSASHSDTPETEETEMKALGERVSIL

[3] = biological target: T3, Serine/threonine-protein kinase BRSK2 (Homo sapiens) (UniProt Q8IWQ3); assay: Inhibition of BRSK2 assessed as residual enzyme activity at 10 uM relative to untreated control
T3 sequence (whole entry): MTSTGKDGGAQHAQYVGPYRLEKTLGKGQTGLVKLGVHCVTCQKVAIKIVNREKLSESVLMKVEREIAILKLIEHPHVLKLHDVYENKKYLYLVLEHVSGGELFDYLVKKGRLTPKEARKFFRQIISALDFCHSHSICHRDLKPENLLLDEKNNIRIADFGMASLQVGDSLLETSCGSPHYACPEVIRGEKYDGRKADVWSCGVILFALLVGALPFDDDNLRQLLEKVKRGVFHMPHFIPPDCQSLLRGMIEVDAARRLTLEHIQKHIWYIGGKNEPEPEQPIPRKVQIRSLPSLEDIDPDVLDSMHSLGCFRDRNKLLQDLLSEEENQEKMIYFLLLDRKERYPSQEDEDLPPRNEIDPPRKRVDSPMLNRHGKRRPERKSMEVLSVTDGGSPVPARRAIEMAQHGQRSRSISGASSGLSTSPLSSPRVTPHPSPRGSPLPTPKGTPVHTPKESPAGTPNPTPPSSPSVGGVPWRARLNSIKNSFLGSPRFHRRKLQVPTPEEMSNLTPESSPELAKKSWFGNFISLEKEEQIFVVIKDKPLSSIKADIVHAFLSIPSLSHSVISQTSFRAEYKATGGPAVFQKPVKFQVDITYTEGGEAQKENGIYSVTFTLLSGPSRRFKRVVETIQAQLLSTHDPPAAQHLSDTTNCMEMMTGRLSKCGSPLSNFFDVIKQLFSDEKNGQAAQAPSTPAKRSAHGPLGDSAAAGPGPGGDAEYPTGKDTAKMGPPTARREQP
Method in brief: (§2)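 Assayed with [γ-33P]ATP at 50 µM and 10 mM Mg acetate in 50 mM Tris/HCl pH 7.5, 0.1 mM EGTA, 0.1% 2-mercaptoethanol, 30 min, 21 °C. Phosphoric acid stop, P81 filter capture. ERK2 and Lck are mouse; AMPK is rat. 10 µM compound; % activity remaining relative to control without inhibitor, duplicates.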

[4] = biological target: MAP kinase-interacting serine/threonine-protein kinase 1 (Homo sapiens) (UniProt Q9BUB5); assay: Inhibition of MNK1 assessed as residual enzyme activity at 10 uM relative to untreated control; method in brief: as §2
[5] = biological target: Protein kinase C zeta type (Homo sapiens) (UniProt Q05513); assay: Inhibition of PKCzeta assessed as residual enzyme activity at 10 uM relative to untreated control
[6] = biological target: Mitogen-activated protein kinase 14 (Homo sapiens) (UniProt Q16539); assay: Inhibition of p38alpha assessed as residual enzyme activity at 10 uM relative to untreated control; method in brief: as §1
[7] = biological target: Serine/threonine-protein kinase pim-1 (Homo sapiens) (UniProt P11309); assay: Inhibition of Pim-1 assessed as residual enzyme activity at 10 uM relative to untreated control
[8] = Inhibition of CK1 assessed as residual enzyme activity at 10 uM relative to untreated control

Sequence of Protein kinase C zeta type (Homo sapiens) (Q05513 whole entry, looked up): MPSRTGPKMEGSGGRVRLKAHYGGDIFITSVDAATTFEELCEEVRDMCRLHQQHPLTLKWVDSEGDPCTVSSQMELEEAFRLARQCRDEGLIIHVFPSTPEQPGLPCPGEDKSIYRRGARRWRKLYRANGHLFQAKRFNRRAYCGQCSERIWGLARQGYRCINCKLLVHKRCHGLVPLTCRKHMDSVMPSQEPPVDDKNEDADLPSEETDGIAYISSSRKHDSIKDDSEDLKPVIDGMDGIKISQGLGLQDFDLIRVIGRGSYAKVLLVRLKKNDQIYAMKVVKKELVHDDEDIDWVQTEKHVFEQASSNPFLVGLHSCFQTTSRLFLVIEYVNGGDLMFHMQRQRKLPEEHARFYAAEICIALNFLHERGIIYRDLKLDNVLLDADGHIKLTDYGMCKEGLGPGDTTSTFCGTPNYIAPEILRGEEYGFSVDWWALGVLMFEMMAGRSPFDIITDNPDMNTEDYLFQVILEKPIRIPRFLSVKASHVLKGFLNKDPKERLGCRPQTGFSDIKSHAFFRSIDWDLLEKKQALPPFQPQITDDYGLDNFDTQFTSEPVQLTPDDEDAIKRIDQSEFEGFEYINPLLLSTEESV
Sequence of MAP kinase-interacting serine/threonine-protein kinase 1 (Homo sapiens) (Q9BUB5 whole entry, looked up): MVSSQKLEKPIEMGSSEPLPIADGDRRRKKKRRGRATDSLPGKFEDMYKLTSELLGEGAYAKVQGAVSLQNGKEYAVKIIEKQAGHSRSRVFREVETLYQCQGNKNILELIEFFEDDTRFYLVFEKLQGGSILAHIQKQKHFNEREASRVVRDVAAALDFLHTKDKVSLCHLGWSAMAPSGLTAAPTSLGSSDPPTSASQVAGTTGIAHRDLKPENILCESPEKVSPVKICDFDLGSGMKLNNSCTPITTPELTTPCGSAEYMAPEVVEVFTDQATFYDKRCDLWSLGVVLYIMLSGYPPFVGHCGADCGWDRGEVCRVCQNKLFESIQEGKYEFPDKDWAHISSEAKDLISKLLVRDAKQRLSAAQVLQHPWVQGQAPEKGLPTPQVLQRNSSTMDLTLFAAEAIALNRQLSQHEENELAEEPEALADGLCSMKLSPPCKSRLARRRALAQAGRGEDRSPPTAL
Sequence of Mitogen-activated protein kinase 14 (Homo sapiens) (Q16539 whole entry): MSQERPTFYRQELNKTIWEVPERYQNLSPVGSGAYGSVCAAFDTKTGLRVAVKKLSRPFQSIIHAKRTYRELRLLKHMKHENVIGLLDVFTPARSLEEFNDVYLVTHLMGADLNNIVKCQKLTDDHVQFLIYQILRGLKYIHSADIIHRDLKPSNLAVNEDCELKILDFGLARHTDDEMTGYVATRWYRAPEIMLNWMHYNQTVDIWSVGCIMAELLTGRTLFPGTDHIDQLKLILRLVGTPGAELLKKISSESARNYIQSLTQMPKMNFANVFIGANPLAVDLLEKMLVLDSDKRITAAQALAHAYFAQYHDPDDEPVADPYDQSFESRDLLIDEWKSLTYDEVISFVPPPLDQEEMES
Sequence of Serine/threonine-protein kinase pim-1 (Homo sapiens) (P11309 whole entry, looked up): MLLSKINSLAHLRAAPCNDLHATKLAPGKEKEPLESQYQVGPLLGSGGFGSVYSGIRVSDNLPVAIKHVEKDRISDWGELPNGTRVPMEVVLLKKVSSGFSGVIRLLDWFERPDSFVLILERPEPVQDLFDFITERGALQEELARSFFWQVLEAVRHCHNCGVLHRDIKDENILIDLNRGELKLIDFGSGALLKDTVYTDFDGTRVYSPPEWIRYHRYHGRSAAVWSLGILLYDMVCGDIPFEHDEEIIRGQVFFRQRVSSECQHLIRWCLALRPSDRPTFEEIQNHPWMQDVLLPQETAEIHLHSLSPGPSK

Activity [1] [%]	Activity [2] [%]	Activity [3] [%]	Activity [4] [%]	Activity [5] [%]	Activity [6] [%]	Activity [7] [%]	Activity [8] [%]	SMILES
74	28	22	27	83	102	–	–	O=Cc1c[nH]c2c1ccc1c3ccccc3[nH]c12
111	71	76	101	87	115	53	99	c1ccc2c(c1)[nH]c1c3cc[nH]c3ccc21
111	83	58	69	91	108	20	107	c1ccc2c(c1)[nH]c1c2ccc2cc[nH]c21
109	87	101	106	91	108	79	113	O=Cc1c[nH]c2ccc3c4ccccc4[nH]c3c12
